The values below come from the EternaBench riboswitch data.

In the data set the test system is MS2 coat protein. Description: apparent Kd, MS2 coat protein; higher = weaker binding; RNA-MaP array; FMN 200 µM where present. The essentials: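 Two titrations, one without ligand and one with constant ligand, were run with SNAP-549-labelled MS2 coat protein from 0.7 or 1.5 nM, doubling to 3 µM. The targets were designs transcribed by stalled E. coli RNA polymerase on Illumina sequencing-chip clusters, in 100 mM Tris-HCl pH 7.5, 80 mM KCl, 4 mM MgCl2, BSA, DTT, yeast tRNA and Tween-20. The apparent Kd is the median of filtered per-cluster binding-curve fits, with green signal normalised to red-channel RNA signal and control-cluster median Fmax.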

Where [1] appears, read: designed as: OFF switch for flavin mononucleotide, no ligand.
[2] abbreviates: ligand present: flavin mononucleotide, designed as: OFF switch for flavin mononucleotide.
[3] abbreviates: designed as: ON switch for flavin mononucleotide, no ligand.
The mark [4] stands for this setting: ligand present: flavin mononucleotide, designed as: ON switch for flavin mononucleotide.

The term apparent Kd denotes a dissociation constant that holds for the conditions of the assay. Turning to “AAGUAGAUCCGAGGAUAUACAAUCCGGAAACGGUACAUGAGGAUCACCCAUGUAGAAGGCGGAUCUACAGGUACUAAAGUACCC”, the “apparent Kd” value under setting [1] was found to be 5.61 nM and the “apparent Kd” value under setting [2] came to 8.06 nM.

“GCUAUGUCAGGAUAUUGAUCGUGAUCGGAAAUGAUCGUGAUCGAGAAGGGACAUGAGGAUCACCCAUGUGUAGU”: the “apparent Kd” value under setting [1] stood at 166 nM and the “apparent Kd” value under setting [2] was 492 nM.

For “CAACUGGCACAGAAGGGUGACAUGAGGAUCACCCAUGUAGCGUGGCACUCAGGAGGAGCCACGCCACAGGAUAUGUGCGGGCAC”, the “apparent Kd” value under setting [3] was found to be 42.3 nM and the “apparent Kd” value under setting [4] was found to be 78.4 nM.

As for “AUCAGCUCGUCAGGAUAUACGUCACUGCGUCAGCAGUGUGGUAAGAUCACAUGAGGAUCACCCAUGUAGAAGGUACGAGCUGAU”, the “apparent Kd” value is, setting by setting: under setting [1], 8.6 nM; under setting [2], 13.8 nM.

Take “UUAUAUAUAUAAGGAUAUGUAUAUCCAACAUGAGGAUCACCCAUGUUGAGGAUCACCCAUGUAAAGCAGAAGGUAUAUAUAAAU”: the “apparent Kd” value by setting is: under setting [3], 42.8 nM; under setting [4], 26.4 nM.

Take “GUGGCGACUGAGAAGGUACGCAUAAAAGAGAAGUAAGGAUAUCAGUCACAUGAGGAUCACCCAUGUGUUGGAAAGAUCCUUAAA”: the “apparent Kd” value reads like this: under setting [1], 10.4 nM; under setting [2], 37.9 nM.

For “AAGGAGUUAGGAUAUGCUGCUCGUCACUUGCGUGAUGAGUAGCAGAAGGGACAUGAGGAUCACCCAUGUAAAGA”, the “apparent Kd” value under setting [1] was determined as 41.9 nM and the “apparent Kd” value under setting [2] amounted to 21.9 nM.

Consider “UAAAUUUUAUGAUAUUAUGACAGUAGAAGGCUAUACAUGUUGAUACAUGAGGAUCACCCAUGUAUAGAGGAUAUAUACAAUUAU”, for which the “apparent Kd” value turned out to be 1050 nM under setting [1] and 315 nM under setting [2].

For the sequence “CUGAUGUCAGGAUAUCAGAAAAGGUGCGAGGACGCACCAAAUGAGAAGGGACAUGAGGAUCACCCAUGUAAAAC”, the “apparent Kd” value worked out at 22.3 nM under setting [1] and 139 nM under setting [2].

“UUACCACAUGAGGAUCACCCAUGUCAGGAUAUACUAUUAACUACAUUUUCUUAUUUUAGUAGAAGGGACACUUU”: the “apparent Kd” value reads like this: under setting [1], 26 nM; under setting [2], 23.1 nM.

“GUGUACAGAGGAUAUACAUAAGCUAGGAAACUAGCAUCUUCACAUGAGGAUCACCCAUGUAGAAGGCUGUACAC”: the “apparent Kd” value reads like this: under setting [1], 19.8 nM; under setting [2], 78.5 nM.

In the case of “AUCAGCUCGUCAGGAUAUACGUCACUGCGUCAGCAGUGUGGUAAGAUCACAUGAGGAUCACCCAUGUAGAAGGGACGAGCUGAC”, the “apparent Kd” value is 14.2 nM under setting [1] and 306 nM under setting [2].

Regarding “GUGCUCGUGUGAGGAUAUGCUUCCGUUUCGGCUGCAGAAGGUACUAUUAUACAUGAGGAUCACCCAUGUCUCUUUUCUUCGGUG”, the “apparent Kd” value by setting is: under setting [3], 33.1 nM; under setting [4], 33.7 nM.

In the case of “GCGCGGAACCUAGGAUAUCCGGCAUGGACAGGUGGUAAGUCUCCCACAUGAGGAUCACCCAUGUAGGAGAAGGAGGAUCACGGG”, the “apparent Kd” value is, setting by setting: under setting [1], 6.51 nM; under setting [2], 6.7 nM.

Take “CGUUCGUGAGGAUAUUGUGGAAUUGACAUGAGGAUCACCCAUGUGGCCAUUGUCGACUCGCAAGAAGGCAUAGAUU”: the “apparent Kd” value is, setting by setting: under setting [1], 54.2 nM; under setting [2], 189 nM.

In the case of “UACGUACAGAAGUACUCCGGGUCCAGAAGGGACAUGAGGAUCACCCAUGUACCGUUGAUUGCUUGUCAGGAUAUGGACCCAGCC”, the “apparent Kd” value stood at 7.76 nM under setting [1] and 29 nM under setting [2].

Turning to “AUCAUCUUAUCAGGAUAUGCGAGUCGACGAAAGUAGACAAUCUUGAUAACAUGAGGAUCACCCAUGUAGAAGGGAUGAGAUGAU”, the “apparent Kd” value under setting [1] was determined as 48.1 nM and the “apparent Kd” value under setting [2] came out at 51.7 nM.

As for “GGUGGCGACGAGAAGGUUCACACAUGAGGAUCACCCAUGUAUGACAUGAGGAUCACCCAUGUAAGGGAGGAUAUUGGAUUUACC”, the “apparent Kd” value under setting [1] stood at 92.8 nM and the “apparent Kd” value under setting [2] is 91.4 nM.

As to “UGCUAAUUGUAGAAGGGUGACAUGAGGAUCACCCAUGUUCACAUGCGAUUUACGGCGCAUGUUCCACAGGAUAUACAGUUGAGU”, the “apparent Kd” value by setting is: under setting [3], 342 nM; under setting [4], 60.1 nM.

In the case of “ACUAUACGAGGAUAUACUGACGGGCCUCAGGCAUCCAUCAGACAUGAGGAUCACCCAUGUAGAAGGCGUAUACU”, the “apparent Kd” value is, setting by setting: under setting [1], 56.1 nM; under setting [2], 158 nM.

With “UAACCACAUGAGGAUCACCCAUGUGAGGAUAUGUCCAUAUUCGGCAAAUCGGAUAUGGACAGAAGGCACACCGG”, the “apparent Kd” value runs as follows: under setting [1], 41.6 nM; under setting [2], 68.7 nM.

Turning to “CGGAUGUCAGGAUAUACGAACAUGUCGCCAGAUGUCAUGGUACAUGAGGAUCACCCAUGUAGAAGGGAGGUGGU”, the “apparent Kd” value under setting [1] is 160 nM and the “apparent Kd” value under setting [2] is 331 nM.

On to “ACAUGUACAGAGGAUAUGCGCCUUGGCAACGGUGUAGAAGGCUGAACAUGAGGAUCACCCAUGUGCAAUCCAGC”, for which the “apparent Kd” value is 28.4 nM under setting [1] and 146 nM under setting [2].

Turning to “UCGCGGGAGCAGAAGGGAUAGGCCUAUUGUCGUGGAGUCUAAACUUAACAUGAGGAUCACCCAUGUCAGGAUAUGCCCACGCGA”, the “apparent Kd” value under setting [1] was 9.89 nM and the “apparent Kd” value under setting [2] is 10.5 nM.

Take “AUCAGCUCGUCAGGAUAUACGUCACUGCGUCAGUAGUGUGGUAAGAUCACAUGAGGAUCACCCAUGUAGAAGGGACGAGCUGAU”: the “apparent Kd” value under setting [1] is 14.5 nM and the “apparent Kd” value under setting [2] is 284 nM.

In the case of “AACCUAUUACAGAAGGCCAGCUACAUGAGGAUCACCCAUGUCGAGUCAUGGAGGAUAUGUAGUAAUUUACUCGCAGAUAAGUGC”, the “apparent Kd” value runs as follows: under setting [3], 22.6 nM; under setting [4], 4.45 nM.

Regarding “CCAUGUUAGCAGGAUAUGCAAUUAUUCUUUUAAGCAGAAGGGCUUACAUGAGGAUCACCCAUGUAACAUUUCAU”, the “apparent Kd” value under setting [1] is 17.3 nM and the “apparent Kd” value under setting [2] stood at 85.4 nM.

For “AUGUUUAAUGCAGGAUAUGAUUAACAUGAGGAUCACCCAUGUGGUGUUGUGAGUAAGGAGAGUGAUCAGAAGGGCAUUUUUUUU”, the “apparent Kd” value is, setting by setting: under setting [3], 592 nM; under setting [4], 540 nM.

Take “UGCUACGUUUCGUAGCAGCUAGGUGAGGAUAUUCAAUUUUUCACAUGAGGAUCACCCAUGUAUGUGAAGAAGGCGCCUAGAAAA”: the “apparent Kd” value by setting is: under setting [3], 10.2 nM; under setting [4], 4.56 nM.

For the sequence “AUGUGGUGCGUAGGAUAUCAUUAAAGAAAACCCUGAGAAGGACGUGAGGACAUGAGGAUCACCCAUGUGGAUCACCCAUGUCAA”, the “apparent Kd” value is, setting by setting: under setting [1], 316 nM; under setting [2], 278 nM.

On to “GGACAUAAAGUCAGGAUAUUAAGGCGACCACGCGAUGAGAAGGGACAUGAGGAUCACCCAUGUGAUUCGCAUCA”, for which the “apparent Kd” value is, setting by setting: under setting [1], 115 nM; under setting [2], 101 nM.

With “ACGACGAAAGUCGAACGAUGAUCGAGAAGGACAUGAGGAUCACCCAUGUUCCCUGUAACAGGCAUGUAGGAUAUCGAUCAUCGA”, the “apparent Kd” value was 3.99 nM under setting [1] and 7.18 nM under setting [2].

Take “UUUAUGUCAGGAUAUGAGUCGUAGAACAAUAGUACUACGUCUCAGAAGGGACAUGAGGAUCACCCAUGUGCCUC”: the “apparent Kd” value amounted to 40.4 nM under setting [1] and 316 nM under setting [2].

In the case of “AGAAACUACGAGAAGGACAUGUGGUAAAACGCAAACAUGAGGAUCACCCAUGUAGGAUAUCGUAGUUUCAGGAUCGUGAGAUCA”, the “apparent Kd” value under setting [1] came to 589 nM and the “apparent Kd” value under setting [2] came to 26.9 nM.

In the case of “AUCCUGCGAGGAUAUACAUAGUUUUGUUUGUUUUGUCUCAAACAUGAGGAUCACCCAUGUAGAAGGUGCGUCAC”, the “apparent Kd” value by setting is: under setting [1], 155 nM; under setting [2], 130 nM.

As for “AACCUAUUACAGAAGGCCAGCUACAUGAGGAUCACCCAUGUCGAGUCAUGGAGGAUAUGUAGUAAUUUACUCACAGAUGAGUGC”, the “apparent Kd” value by setting is: under setting [3], 25.8 nM; under setting [4], 5.31 nM.

As to “UGCGCUGAGGGAGGAUAUGACAUGAGGAUCACCCAUGUGAUAGGUUUCUUGUCAGAAGGCCCGCAUGUACCAAAUUAGGUUUGU”, the “apparent Kd” value runs as follows: under setting [1], 94 nM; under setting [2], 126 nM.

With “GUGCAUUCGUAGAAGGGUGACAUGAGGAUCACCCAUGUGCGCUGAGCUCAAGAUGCACCAGCGCCACAGGAUAUACGAAGCACC”, the “apparent Kd” value is, setting by setting: under setting [3], 54.3 nM; under setting [4], 84 nM.

For “UUAUAAAAUAAAGGAUAUUCAUACCGGAAACGGACAUGAGGAUCACCCAUGUGGCGAAAGCCUUGGGAGAAGGUUAAAAUAUAU”, the “apparent Kd” value is, setting by setting: under setting [3], 441 nM; under setting [4], 317 nM.

As for “CCAGAGAUAUGAGGAUAUCGAGUGGAAUACACUCGAGAAGGCAUGUGAAUACAUGAGGAUCACCCAUGUGAUCAAUACUCUGGA”, the “apparent Kd” value was determined as 171 nM under setting [3] and 32.6 nM under setting [4].

With “GUCAGCUCGUGAGGAUAUACAACACUGCUUCGGCAGUGUAUUAAGAUCACAUGAGGAUCACCCAUGUAGAAGGCACUAGCUGAU”, the “apparent Kd” value runs as follows: under setting [1], 13.9 nM; under setting [2], 256 nM.

Regarding “CUGCUUCCCAGUAUGGGUAUUUUUACAGAAGGCCAGGCACAUGAGGAUCACCCAUGUCAAGUUUUGGAGGAUAUGUUAUUGUCG”, the “apparent Kd” value by setting is: under setting [3], 8.53 nM; under setting [4], 4.72 nM.

For the sequence “UGAUCUUACAUGAGGAUCACCCAUGUAGGCCAGUAACUAACCAGAAGGCACGUAGAGUACAACAGUGAGGAUAUGGAUGACAUA”, the “apparent Kd” value reads like this: under setting [3], 9.29 nM; under setting [4], 5.95 nM.

Regarding “GCGAUUGCGUAGAAGGUACAAUAUAAUACAUUGUAAGGAUAUACUUACAUGAGGAUCACCCAUGUUAAUGGAAUUUGCAAUCGC”, the “apparent Kd” value is 18.2 nM under setting [3] and 11.9 nM under setting [4].

“AAAAACAGAGGAUAUACAAAAUUAUGACGAAAGUCAUAAAAACAUGAGGAUCACCCAUGUAGAAGGCUGGAAAA”: the “apparent Kd” value was 30.4 nM under setting [1] and 28.9 nM under setting [2].

For the sequence “GGCUGUUUAGGAUAUACAUGAGGAUCACCCAUGUCGUUUAAUACAGACGGAUCCAACUGUAGAAGGAGAUGCCG”, the “apparent Kd” value by setting is: under setting [1], 102 nM; under setting [2], 79.7 nM.

Take “UGCUGGUGACAGCAUCCAUCAAAACAUGAGGAUCACCCAUGUAGAAGGCUGUACGGUUACCGUACAGAGGAUAUACAAUGAUGC”: the “apparent Kd” value runs as follows: under setting [1], 15.4 nM; under setting [2], 29.4 nM.

On to “UAAUAGGGAGGAUAUCCAAUAUAUGACAUGAGGAUCACCCAUGUUUCCACUCGUACCUCCGGAGAAGGCCCAUAAU”, for which the “apparent Kd” value under setting [1] came to 21 nM and the “apparent Kd” value under setting [2] is 18.7 nM.
